Reference: ChEMBL document CHEMBL5303300, “EUbOPEN Chemogenomics Library - Multiplex” (2023)
Several values for one entry are separate records, joined by “and”; a condition that tells them apart may be missing. Equal values may be shown once.

Columns and labels:
[1] = system: Fibroblast; experiment: Multiplex assay against human fibroblast; format: toxicity, cell-based; conditions: number of replicates 2
How it was run: (§1)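 Hoechst33342, BioTracker Green Microtubule Cytoskeleton Dye, MitoTracker Red and Annexin V Alexa Fluor 680 were added to live cells at seeding, and imaging on a CQ1 microscope at 37°C and 5% CO2 followed compound addition. Gating by CellPathfinder machine learning separated cells into Hoechst high-intensity objects or normal cells, then normal cells into healthy, pyknosed or fragmented nuclei, then pyknosed cells into mitotic or apoptotic. Per cents of healthy-nucleus cells are reported for the tubulin, mitochondrial-mass and membrane-permeability phenotypes.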

[2] = system: HEK-293T; experiment: Multiplex assay against HEK293T; format: toxicity, cell-based; conditions: human, number of replicates 2; how it was run: as §1
[3] = 12 h, 1 µM, compound concentration 1 uM
[4] = 12 h, 10 µM, compound concentration 10 uM
[5] = 24 h, 1 µM, compound concentration 1 uM
[6] = 24 h, 10 µM, compound concentration 10 uM
[7] = 48 h, 1 µM, compound concentration 1 uM
[8] = 48 h, 10 µM, compound concentration 10 uM

## N[C@@H]1c2cccnc2[C@H](OC(=O)N2CCC(n3c(=O)[nH]c4ncccc43)CC2)CC[C@H]1c1cccc(F)c1F [RIMEGEPANT]
[1]; [3]
  Population Apoptotic (%): 56% and 33%
  Population Fragmented Nuclei (%): 6% and 16%
  Population Healthy Nuclei (%): 56% and 69%
  Population Hoechst High Intensity Objects (%): 0% and 3%
  Population Membrane Permeable-Phenotype (%): 5% and 7%
  Population Mitochondria Different-Phenotype (%): 1% and 0%
  Population Mitotic Cells (%): 43% and 66%
  Population Normal (%): 100% and 96%
  Population Pyknosed Nuclei (%): 37% and 14%
  Population Tubulin-Different-Phenotype (%): 20% and 21%
  Total Cell Count: 129 and 236
[1]; [4]
  Population Apoptotic (%): 47% and 44%
  Population Fragmented Nuclei (%): 14% and 13%
  Population Healthy Nuclei (%): 75%
  Population Hoechst High Intensity Objects (%): 0%
  Population Membrane Permeable-Phenotype (%): 9% and 14%
  Population Mitochondria Different-Phenotype (%): 5% and 4%
  Population Mitotic Cells (%): 52% and 55%
  Population Normal (%): 100%
  Population Pyknosed Nuclei (%): 10% and 11%
  Population Tubulin-Different-Phenotype (%): 61% and 59%
  Total Cell Count: 183 and 237
[1]; [5]
  Population Apoptotic (%): 54% and 32%
  Population Healthy Nuclei (%): 60% and 61%
  Population Hoechst High Intensity Objects (%): 0% and 2%
  Population Membrane Permeable-Phenotype (%): 10% and 1%
  Population Mitochondria Different-Phenotype (%): 0%
  Population Mitotic Cells (%): 45% and 67%
  Population Normal (%): 99% and 97%
  Population Pyknosed Nuclei (%): 35% and 18%
  Population Tubulin-Different-Phenotype (%): 22% and 15%
  Total Cell Count: 124 and 234
[1]; [6]
  Population Apoptotic (%): 47% and 64%
  Population Fragmented Nuclei (%): 12%
  Population Healthy Nuclei (%): 78% and 80%
  Population Hoechst High Intensity Objects (%): 0%
  Population Membrane Permeable-Phenotype (%): 7% and 6%
  Population Mitochondria Different-Phenotype (%): 3% and 5%
  Population Mitotic Cells (%): 52% and 35%
  Population Normal (%): 100% and 99%
  Population Pyknosed Nuclei (%): 9% and 7%
  Population Tubulin-Different-Phenotype (%): 50% and 36%
  Total Cell Count: 199 and 236
[1]; [7]
  Population Apoptotic (%): 65% and 48%
  Population Fragmented Nuclei (%): 8% and 21%
  Population Healthy Nuclei (%): 75% and 65%
  Population Hoechst High Intensity Objects (%): 0% and 1%
  Population Membrane Permeable-Phenotype (%): 4% and 2%
  Population Mitochondria Different-Phenotype (%): 1%
  Population Mitotic Cells (%): 35% and 51%
  Population Normal (%): 100% and 98%
  Population Pyknosed Nuclei (%): 16% and 12%
  Population Tubulin-Different-Phenotype (%): 6% and 10%
  Total Cell Count: 125 and 227
[1]; [8]
  Population Apoptotic (%): 77% and 47%
  Population Fragmented Nuclei (%): 14% and 13%
  Population Healthy Nuclei (%): 81% and 78%
  Population Hoechst High Intensity Objects (%): 0%
  Population Membrane Permeable-Phenotype (%): 1% and 5%
  Population Mitochondria Different-Phenotype (%): 1% and 0%
  Population Mitotic Cells (%): 22% and 52%
  Population Normal (%): 99% and 100%
  Population Pyknosed Nuclei (%): 4% and 7%
  Population Tubulin-Different-Phenotype (%): 37% and 16%
  Total Cell Count: 205 and 225
[2]; [3]
  Population Apoptotic (%): 64% and 44%
  Population Fragmented Nuclei (%): 4% and 5%
  Population Healthy Nuclei (%): 78% and 83%
  Population Hoechst High Intensity Objects (%): 14% and 10%
  Population Membrane Permeable-Phenotype (%): 3% and 1%
  Population Mitochondria Different-Phenotype (%): 18% and 17%
  Population Mitotic Cells (%): 35% and 55%
  Population Normal (%): 85% and 89%
  Population Pyknosed Nuclei (%): 17% and 10%
  Population Tubulin-Different-Phenotype (%): 47%
  Total Cell Count: 573 and 694
[2]; [4]
  Population Apoptotic (%): 40% and 46%
  Population Fragmented Nuclei (%): 4%
  Population Healthy Nuclei (%): 83% and 84%
  Population Hoechst High Intensity Objects (%): 5% and 6%
  Population Membrane Permeable-Phenotype (%): 1% and 4%
  Population Mitochondria Different-Phenotype (%): 49% and 18%
  Population Mitotic Cells (%): 60% and 53%
  Population Normal (%): 94% and 93%
  Population Pyknosed Nuclei (%): 12% and 11%
  Population Tubulin-Different-Phenotype (%): 98% and 82%
  Total Cell Count: 526 and 617
[2]; [5]
  Population Apoptotic (%): 56% and 37%
  Population Fragmented Nuclei (%): 7% and 6%
  Population Healthy Nuclei (%): 75% and 85%
  Population Hoechst High Intensity Objects (%): 11% and 8%
  Population Membrane Permeable-Phenotype (%): 0% and 1%
  Population Mitochondria Different-Phenotype (%): 5% and 4%
  Population Mitotic Cells (%): 43% and 62%
  Population Normal (%): 88% and 91%
